The source made the active and inactive calls. The rule behind the calls is not given here.
Assays:
[1] = target: Hepatocyte growth factor receptor (Homo sapiens) (UniProt P08581); test: Inhibition of c-Met-mediated p70S6K phosphorylation in HGF-stimulated human A549 cells pretreated at 5 to 100 nM by Western blot analysis; format: cell-based
How it was run: (§1)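 A549 cells pretreated for 2 h with the compound at 5, 20 or 100 nM, then stimulated with HGF (50 ng/mL) for 10 min. c-Met and its downstream signalling proteins read by Western blot (SDS-PAGE, PVDF transfer, ECL detection).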

A549 [2] = test: Cell cycle arrest in human A549 cells assessed as accumulation at G0/G1 phase at 5 nM after 24 hrs by propidium iodide staining-based flow cytometric analysis (reference value: 49.6 %); format: functional
A549 [3] = test: Cell cycle arrest in human A549 cells assessed as accumulation at G2/M phase at 5 nM after 48 hrs by propidium iodide staining-based flow cytometric analysis (reference value: 18.9 %); format: functional
[4] = target: Hepatocyte growth factor receptor (Homo sapiens) (UniProt P08581); test: Inhibition of c-Met-mediated ERK1/2 phosphorylation in HGF-stimulated human A549 cells pretreated at 5 to 100 nM by Western blot analysis; format: cell-based; how it was run: as §1
PC-3 = test: Antiproliferative activity against human PC3 cells after 3 days by SRB assay; format: functional, cell-based; details: PC-3, 72 h
How it was run: (§2)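 Cells seeded at 5 × 10^4 cells/mL and exposed to a range of concentrations for 3 days. Fixed with 10% TCA, then SRB stain read. Growth expressed as % of solvent-treated control. IC50 obtained by nonlinear regression of percent survival versus concentration.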

A549 [5] = test: Downregulation of cyclin A expression in human A549 cells at G1 phase at 5 to 100 nM after 24 to 48 hrs by Western blot analysis; format: functional, cell-based
How it was run: (§3)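 A549 cells treated with a range of concentrations for 24 or 48 h. Lysates run on 6–15% SDS-PAGE and blotted to PVDF, blocked in 5% milk/PBST. Primary antibodies overnight at 4 °C, secondary 2 h at room temperature, ECL detection. Representative of three independent experiments.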

A549 [6] = test: Cell cycle arrest in human A549 cells assessed as accumulation at S phase at 5 nM after 48 hrs by propidium iodide staining-based flow cytometric analysis (reference value: 31.6 %); format: functional
[7] = target: Hepatocyte growth factor receptor (Homo sapiens) (UniProt P08581); test: Inhibition of c-Met-mediated 4EBP1 phosphorylation in HGF-stimulated human A549 cells pretreated at 5 to 100 nM by Western blot analysis; format: cell-based; how it was run: as §1
A549 [8] = test: Downregulation of CDK2 expression in human A549 cells at G1 phase at 5 to 100 nM after 24 to 48 hrs by Western blot analysis; format: functional, cell-based; how it was run: as §3
A549 [9] = test: Cell cycle arrest in human A549 cells assessed as accumulation at Sub-G1 phase at 100 nM after 48 hrs by propidium iodide staining-based flow cytometric analysis (reference value: 0.2 %); format: functional
A549 [10] = test: Cell cycle arrest in human A549 cells assessed as accumulation at Sub-G1 phase at 20 nM after 48 hrs by propidium iodide staining-based flow cytometric analysis (reference value: 0.2 %); format: functional
[11] = target: Hepatocyte growth factor receptor (Homo sapiens) (UniProt P08581); test: Inhibition of c-Met-mediated STAT3 phosphorylation in HGF-stimulated human A549 cells pretreated at 5 to 100 nM by Western blot analysis; format: cell-based; how it was run: as §1
A549 [12] = test: Cell cycle arrest in human A549 cells assessed as accumulation at G2/M phase at 100 nM after 48 hrs by propidium iodide staining-based flow cytometric analysis (reference value: 18.9 %); format: functional
A549 [13] = test: Antitumor activity against human A549 cells xenografted in BALB/c mouse assessed as inhibition of tumor growth at 0.5 mg/kg, po once daily for 14 days measured for 27 days relative to control; format: functional; details: read-out: GI
How it was run: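 Female nu/nu nude mice given 3 × 10^6 A549 cells sc into the right flank, in 200 μL medium. At ~100 mm3, randomized into groups of five. Dosed orally once daily for 14 days in 100 μL ethanol–Tween 80–water (1:1:98), vehicle as control. Tumor volume measured by caliper every 2–3 days; body weight monitored.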

A549 [14] = test: Cell cycle arrest in human A549 cells assessed as accumulation at Sub-G1 phase at 5 nM after 48 hrs by propidium iodide staining-based flow cytometric analysis (reference value: 0.2 %); format: functional
NCI-H358 = test: Antiproliferative activity against human NCI-H358 cells after 3 days by SRB assay; format: functional, cell-based; details: NCI-H358, 72 h; how it was run: as §2
SW480 = test: Antiproliferative activity against human SW480 cells after 3 days by SRB assay; format: functional, cell-based; details: SW480, 72 h; how it was run: as §2
[15] = target: Epidermal growth factor receptor (Homo sapiens) (UniProt P00533); test: Inhibition of EGFR phosphorylation in […]-stimulated human A549 cells pretreated at 20 nM by Western blot analysis; format: cell-based
How it was run: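 A549 cells serum-starved 24 h, pretreated with 20 nM for 2 h, then stimulated with EGF (10 ng/mL) for 10 min. EGFR, Akt and ERK phosphorylation and levels assessed by Western blot.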

A549 [16] = test: Cell cycle arrest in human A549 cells assessed as accumulation at G2/M phase at 5 nM after 24 hrs by propidium iodide staining-based flow cytometric analysis (reference value: 18.9 %); format: functional
A549 [17] = test: Antiproliferative activity against human A549 cells after 3 days by SRB assay; format: functional, cell-based; details: A549, 72 h; how it was run: as §2
NCI-H1993 = test: Antiproliferative activity against human NCI-H1993 cells after 3 days by SRB assay; format: functional, cell-based; details: NCI-H1993, 72 h
A549 [18] = test: Cell cycle arrest in human A549 cells assessed as accumulation at G2/M phase at 20 nM after 24 hrs by propidium iodide staining-based flow cytometric analysis (reference value: 18.9 %); format: functional
A549 [19] = test: Antiproliferative activity against human A549 cells assessed as reduction in colonies after treatment for 24 hrs measured after 14 days using Giemsa staining; format: functional, cell-based
How it was run: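 A549 plated at 100 cells per 35 mm dish. After 24 h, medium with compound added for 24 h, then PBS wash and 14 days' growth in drug-free medium. Colonies methanol-fixed, Giemsa-stained, counted, and expressed as % of DMSO-treated control.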

A549 [20] = test: Cell cycle arrest in human A549 cells assessed as accumulation at Sub-G1 phase at 20 nM after 24 hrs by propidium iodide staining-based flow cytometric analysis (reference value: 0.2 %); format: functional
A549 [21] = test: Downregulation of c-myc expression in human A549 cells at G1 phase at 5 to 100 nM after 24 to 48 hrs by Western blot analysis; format: functional, cell-based; how it was run: as §3
A549 [22] = test: Cell cycle arrest in human A549 cells assessed as accumulation at S phase at 20 nM after 48 hrs by propidium iodide staining-based flow cytometric analysis (reference value: 31.6 %); format: functional
[23] = target: Hepatocyte growth factor receptor (Homo sapiens) (UniProt P08581); test: Inhibition of c-Met-mediated FAK phosphorylation in HGF-stimulated human A549 cells pretreated at 5 to 100 nM by Western blot analysis; format: cell-based; how it was run: as §1
A549 [24] = test: Cell cycle arrest in human A549 cells assessed as accumulation at G0/G1 phase at 100 nM after 48 hrs by propidium iodide staining-based flow cytometric analysis (reference value: 49.6 %); format: functional
A549 [25] = test: Cell cycle arrest in human A549 cells assessed as accumulation at G2/M phase at 100 nM after 24 hrs by propidium iodide staining-based flow cytometric analysis (reference value: 18.9 %); format: functional

Chain of Hepatocyte growth factor receptor (Homo sapiens) (P08581 whole entry): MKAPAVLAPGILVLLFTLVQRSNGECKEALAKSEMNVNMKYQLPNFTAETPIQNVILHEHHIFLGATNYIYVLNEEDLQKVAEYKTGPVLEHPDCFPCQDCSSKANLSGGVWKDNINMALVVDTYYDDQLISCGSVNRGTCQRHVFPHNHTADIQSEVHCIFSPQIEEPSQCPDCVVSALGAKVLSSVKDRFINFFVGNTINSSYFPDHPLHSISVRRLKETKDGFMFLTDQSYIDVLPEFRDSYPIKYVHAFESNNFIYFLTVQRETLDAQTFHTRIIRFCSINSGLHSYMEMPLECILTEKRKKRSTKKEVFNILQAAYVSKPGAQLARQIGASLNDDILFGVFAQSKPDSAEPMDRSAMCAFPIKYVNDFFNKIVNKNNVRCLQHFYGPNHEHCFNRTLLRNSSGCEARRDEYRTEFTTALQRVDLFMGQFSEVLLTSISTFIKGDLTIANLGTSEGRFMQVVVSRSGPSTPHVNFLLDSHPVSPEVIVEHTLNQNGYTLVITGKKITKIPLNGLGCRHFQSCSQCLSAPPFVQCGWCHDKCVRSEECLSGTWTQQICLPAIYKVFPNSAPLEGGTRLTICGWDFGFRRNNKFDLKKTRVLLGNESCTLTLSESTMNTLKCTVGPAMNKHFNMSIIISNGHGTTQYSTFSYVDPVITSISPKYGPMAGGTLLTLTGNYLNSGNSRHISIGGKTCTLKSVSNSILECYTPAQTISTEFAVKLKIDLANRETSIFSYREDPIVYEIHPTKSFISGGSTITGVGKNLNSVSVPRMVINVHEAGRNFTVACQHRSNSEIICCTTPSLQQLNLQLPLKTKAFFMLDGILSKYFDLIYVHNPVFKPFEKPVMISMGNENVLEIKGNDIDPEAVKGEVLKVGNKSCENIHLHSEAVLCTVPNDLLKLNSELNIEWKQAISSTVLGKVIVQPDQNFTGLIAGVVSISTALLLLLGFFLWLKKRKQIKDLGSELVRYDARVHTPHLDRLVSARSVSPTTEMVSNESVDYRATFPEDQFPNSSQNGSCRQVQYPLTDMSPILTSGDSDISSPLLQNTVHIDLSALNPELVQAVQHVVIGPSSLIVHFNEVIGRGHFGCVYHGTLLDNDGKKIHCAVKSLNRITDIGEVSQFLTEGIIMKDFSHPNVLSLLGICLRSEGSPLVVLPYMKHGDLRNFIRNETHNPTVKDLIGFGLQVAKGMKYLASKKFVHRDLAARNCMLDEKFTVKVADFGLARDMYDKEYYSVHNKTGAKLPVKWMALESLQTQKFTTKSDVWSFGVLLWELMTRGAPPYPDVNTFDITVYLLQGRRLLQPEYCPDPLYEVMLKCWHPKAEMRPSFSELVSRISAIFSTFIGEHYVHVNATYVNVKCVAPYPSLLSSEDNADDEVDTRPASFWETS
Chain of Epidermal growth factor receptor (Homo sapiens) (P00533 whole entry): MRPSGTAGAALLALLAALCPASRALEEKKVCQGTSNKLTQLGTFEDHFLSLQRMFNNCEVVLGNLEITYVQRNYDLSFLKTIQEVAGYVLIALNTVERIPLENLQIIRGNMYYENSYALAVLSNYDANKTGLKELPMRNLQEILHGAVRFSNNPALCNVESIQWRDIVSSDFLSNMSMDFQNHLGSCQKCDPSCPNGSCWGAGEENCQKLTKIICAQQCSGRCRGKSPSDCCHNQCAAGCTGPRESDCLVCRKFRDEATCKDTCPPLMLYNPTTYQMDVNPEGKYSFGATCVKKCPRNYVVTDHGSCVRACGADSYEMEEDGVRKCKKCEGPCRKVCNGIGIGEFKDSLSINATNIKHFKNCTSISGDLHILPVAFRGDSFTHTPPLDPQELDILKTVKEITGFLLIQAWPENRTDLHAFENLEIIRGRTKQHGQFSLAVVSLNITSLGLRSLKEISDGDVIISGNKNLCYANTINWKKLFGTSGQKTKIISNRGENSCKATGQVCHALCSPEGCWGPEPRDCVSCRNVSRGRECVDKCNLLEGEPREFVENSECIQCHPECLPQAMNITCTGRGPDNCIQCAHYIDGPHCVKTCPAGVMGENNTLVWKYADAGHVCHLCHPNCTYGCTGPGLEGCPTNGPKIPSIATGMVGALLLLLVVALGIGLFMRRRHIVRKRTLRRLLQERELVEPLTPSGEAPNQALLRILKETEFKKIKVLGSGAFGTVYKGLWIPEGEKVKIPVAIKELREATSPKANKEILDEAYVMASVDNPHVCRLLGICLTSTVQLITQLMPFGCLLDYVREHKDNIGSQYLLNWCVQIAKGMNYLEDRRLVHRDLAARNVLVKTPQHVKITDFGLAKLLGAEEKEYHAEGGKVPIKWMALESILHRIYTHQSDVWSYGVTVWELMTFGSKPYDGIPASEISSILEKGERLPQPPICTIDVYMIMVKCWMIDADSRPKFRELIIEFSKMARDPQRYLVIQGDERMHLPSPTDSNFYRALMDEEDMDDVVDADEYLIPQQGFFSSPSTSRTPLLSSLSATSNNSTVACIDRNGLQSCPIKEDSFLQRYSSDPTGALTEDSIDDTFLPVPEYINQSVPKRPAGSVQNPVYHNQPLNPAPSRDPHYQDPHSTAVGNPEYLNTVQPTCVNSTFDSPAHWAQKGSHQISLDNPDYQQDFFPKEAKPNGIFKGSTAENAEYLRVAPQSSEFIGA

In the case of C=C(C)[C@@]12O[C@@]3(/C=C/C=C/CCCCC)O[C@@H]1[C@@H]1[C@@H]4O[C@]4(CO)[C@@H](O)[C@]4(O)C(=O)C(C)=C[C@H]4[C@@]1(O3)[C@H](C)[C@H]2OC(C)=O [YUANHUADINE], the inhibition [1] is reported as “Active”, the Activity (A549 [2]) is reported as 67% and the Activity (A549 [3]) is reported as 25.1%. For the same molecule, the inhibition [4] was “Active”, the IC50 (PC-3) was 7.4 µM and the Activity (A549 [5]) was “Active”. The Activity (A549 [6]) was 12%, the inhibition [7] was “Active” and the Activity (A549 [8]) was “Active”. The Activity (A549 [9]) was 0.3%, the Activity (A549 [10]) was 0.4% and the inhibition [11] was “Active”. The Activity (A549 [12]) was 26.3%, the inhibition in vivo at 0.5 mg/kg (A549 [13]) was 50% and the Activity (A549 [14]) was 7.5%. For the same molecule, the IC50 (NCI-H358) was 9.1 µM, the IC50 (SW480) was 11.8 µM and the inhibition [15] was “Active”. It also gave an Activity (A549 [16]) of 27.5%, an IC50 (A549 [17]) of 0.012 µM and an IC50 (NCI-H1993) of 0.0047 µM. For the same molecule, the Activity (A549 [18]) was 24.5%, the Activity (A549 [19]) was “Active” and the Activity (A549 [20]) was 1.8%. For the same molecule, the Activity (A549 [21]) was “Active”, the Activity (A549 [22]) was 15.6% and the inhibition [23] was “Active”. The Activity (A549 [24]) was 61.1% and the Activity (A549 [25]) was 28%.

Reference: ChEMBL document CHEMBL1909581, “Growth inhibition of human lung cancer cells via down-regulation of epidermal growth factor receptor signaling by yuanhuadine, a daphnane diterpene from Daphne genkwa” (J Nat Prod, 2011)
